Measured values collected from several papers.
Each line is one published result; the experiments were not run side by side.
PPARA: Peroxisome proliferator-activated receptor alpha (PPARA, Homo sapiens, UniProt Q07869)
CASP9: Caspase-9 (CASP9, Homo sapiens, UniProt P55211)

For COc1ncccc1-c1cnn2ccc(N3CCN(C(=O)OC(C)C)CC3)nc12, the remaining binding was 49% (Mitogen-activated protein kinase kinase kinase 1 (MAP3K1, Homo sapiens, UniProt Q13233); binding, competition with immobilised ligand; 1 µM).
O=C(O)C(F)(OC(F)(F)C(F)(F)C(F)(F)F)C(F)(F)F (stereo not shown) gave an Emax of 134% (PPARA; reporter gene, agonist, luciferase).
Nc1ncc(-c2nc(N3CCOCC3)nc(N3CCOCC3)n2)c(C(F)F)n1 has a remaining binding of 54% (Serine/threonine-protein kinase OSR1 (OXSR1, Homo sapiens, UniProt O95747); binding, competition with immobilised ligand; 10 µM).
O=S(=O)(O)C(F)(F)C(F)(F)OC(F)(C(F)(F)F)C(F)(F)OC(F)C(F)(F)F (stereo not shown) gave an Emax of 28% (PPARA; reporter gene, agonist, luciferase).
The inhibition of CCOC(=O)c1ccc(OC(=O)CCCCCNC(=N)N)cc1 is reported as 0% (Ubiquitin carboxyl-terminal hydrolase 7 (USP7, Homo sapiens, UniProt Q93009); enzyme activity, inhibitor; 10 µM).
The remaining binding of CN1CCN(c2ccc(Nc3nccc(-c4ccccc4)n3)cc2C(F)(F)F)CC1 is reported as 13% (Calcium-dependent protein kinase 1 (CDPK1, Plasmodium falciparum, UniProt P62344); binding; 10 µM).
The inhibition of O=C(Nc1cccnn1)N1CCN([C@@H]2CCOc3cc(C(F)(F)F)ccc32)CC1 is reported as 8% (Interstitial collagenase (MMP1, Homo sapiens, UniProt P03956); cell-free assay; 20 µM).
For O=S(=O)(O)C(F)(F)C(F)(F)C(F)(F)C(F)(F)C(F)(F)C(F)(F)F, the Emax was 67% (PPARA; reporter gene, agonist, luciferase; COS-7).
COC(=O)CC[C@H](NC(=O)[C@H](CC(C)C)NC(=O)OCc1ccccc1)C(=O)N[C@@H](Cc1cnc[nH]1)C(=O)N[C@@H](CC(=O)OC)C(=O)CF has an inhibition of 50% (CASP9; enzyme activity, inhibitor; 1 µM).
For COc1cc(Nc2ncc(F)c(Nc3ccc4c(n3)NC(=O)C(C)(C)O4)n2)cc(OC)c1OC, the inhibition was 84% (Serine/threonine-protein kinase NIM1 (NIM1K, Homo sapiens, UniProt Q8IY84); binding, competition with immobilised ligand; 10 µM).
With C#Cc1n[nH]c2c(-c3cn([C@@H](C)c4ccccc4)c(=O)[nH]c3=O)cc(F)cc12 the inhibition was 6.5% (Inactive tyrosine-protein kinase PEAK1 (PEAK1, Homo sapiens, UniProt Q9H792); enzyme activity, inhibitor; 0.1 µM).
The inhibition of CN(C)C(=O)COC(=O)Cc1ccc(OC(=O)c2ccc(NC(=N)N)cc2)cc1 is reported as 0% (CASP9; enzyme activity, inhibitor; 10 µM).
The inhibition of C#Cc1n[nH]c2c(-c3cn([C@@H](C)c4ccccn4)c(=O)[nH]c3=O)cc(F)cc12 is reported as -0.3% (TRAF2 and NCK-interacting protein kinase (TNIK, Homo sapiens, UniProt Q9UKE5); enzyme activity, inhibitor; 0.1 µM).
For CN[C@@H](C)C(=O)N[C@@H](CNC(=O)c1ccc(S(=O)(=O)F)c(OC)c1)C(=O)N1CCC[C@H]1C(=O)N[C@@H]1CCc2c(F)cccc21, the kinact was 0.0258 s⁻¹ (E3 ubiquitin-protein ligase XIAP, BIR3 (XIAP, Homo sapiens, UniProt P98170); enzyme activity, inhibitor).
With Clc1cccc(-c2c[nH]c3nccc(N4CCOCC4)c23)c1 the ΔTm was > 7.4 °C (Serine/threonine-protein kinase 4 (STK4, Homo sapiens, UniProt Q13043); thermal stability, DSF).
Cc1nn(C)cc1-c1nc2c(N3CCN(Cc4ccc(Cl)cc4)CC3)c(Cl)cnc2[nH]1 gave a remaining binding of 100% (Cyclin-dependent kinase-like 1 (CDKL1, Homo sapiens, UniProt Q00532); binding, competition with immobilised ligand; 1 µM).
